Results from ChEMBL document CHEMBL5385915 (J Med Chem, 2024).
Values after ≈ are worked out from the molar mass of the structure shown. Active and inactive are the calls of the source. No cut-off for these calls is given here.

Key:
[1] = test system: Mycolicibacterium smegmatis; assay: Antimycobacterial activity against Mycobacterium smegmatis MC(2)155 assessed as reduction in microbial growth incubated for 24 hrs by resazurin dye based assay; assay type: functional
[2] = Lipophilicity, log P of the compound; assay type: physicochemical; settings: octanol/water
[3] = Metabolic stability in mouse hepatocyte assessed as intrinsic clearance measured upto 60 mins […] by LC-MS/MS analysis; assay type: ADME, cell-based; settings: hepatocytes, 1 h
How it was run: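 Mouse hepatocytes at 0.5 × 10^6 cells/mL incubated with 1 μM compound at 37 °C, sampled at 0, 10, 20, 30, 45 and 60 min. Disappearance with and without hepatocytes measured by LC-MS/MS; output is mean CLint and t1/2. Duplicate per compound, with up to three species-specific controls.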

[4] = test system: Mycobacterium tuberculosis; assay: Bactericidal activity against Mycobacterium tuberculosis H37Rv incubated for 6 to 10 days by time kill assay; assay type: functional, organism-based; settings: dose <= 96.0 µM, time 6-10 day
How it was run: (§1)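 Time-kill: 2-fold dilutions 96–3 μM in CMM MOD2, 0.1% DMSO vehicle; start 1×10^6 CFU/mL, 37 °C, 200 rpm; sampled days 0, 2, 6, 10, 14; 10-fold dilutions spotted in triplicate on 7H10, counted after 3 weeks; three biological repeats; factorial ANOVA with Tukey post hoc.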

[5] = test system: Mycobacterium tuberculosis; assay: Bactericidal activity against Mycobacterium tuberculosis H37Rv assessed as reduction in bacterial count at […] uM incubated for 6 days by time kill assay; assay type: functional; settings: time 6 day; how it was run: as §1
[6] = test system: Mycobacterium tuberculosis; assay: Bactericidal activity against Mycobacterium tuberculosis H37Rv assessed as reduction in bacterial count at […] uM incubated for 14 days by time kill assay; assay type: functional; settings: time 14 day; how it was run: as §1
[7] = test system: Mycobacterium tuberculosis; assay: Bactericidal activity against Mycobacterium tuberculosis H37Rv assessed as reduction in viable count at 96 uM incubated for 6 days by CV-AM staining based flow cytometry analysis; assay type: functional; settings: time 6 day
How it was run: (§2)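 H37Rv from time-kill wells (3–96 μM, 0.1% DMSO vehicle) at each time point, stained in quadruplicate 1 h, 37 °C, dark with 20 μM CV-AM and/or 20 μM Sytox Green; fixed 4% formaldehyde 1 h; flow cytometry (405/488 nm lasers); singlets gated by FSC area/height, quadrant gates P1–P4.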

[8] = test system: Mycobacterium tuberculosis; assay: Bactericidal activity against Mycobacterium tuberculosis H37Rv assessed as reduction in viable count at 96 uM incubated for 10 days by CV-AM staining based flow cytometry analysis; assay type: functional; settings: time 10 day; how it was run: as §2
[9] = test system: Mycobacterium tuberculosis; assay: Bactericidal activity against Mycobacterium tuberculosis H37Rv assessed as reduction in viable count at 96 uM incubated for 14 days by CV-AM staining based flow cytometry analysis; assay type: functional; settings: time 14 day; how it was run: as §2
[10] = test system: Mycobacterium tuberculosis; assay: Bactericidal activity against Mycobacterium tuberculosis H37Rv assessed as reduction in viable count at 96 uM incubated for 14 days by sytox green staining based flow cytometry analysis; assay type: functional, organism-based; settings: time 14.0 day; how it was run: as §2
[11] = test system: Mycobacterium tuberculosis; assay: Bactericidal activity against Mycobacterium tuberculosis H37Rv assessed as reduction in viable count at 48 uM incubated for 6 days by sytox green staining based flow cytometry analysis; assay type: functional; settings: time 6 day; how it was run: as §2
[12] = test system: Mycobacterium tuberculosis; assay: Bactericidal activity against Mycobacterium tuberculosis H37Rv assessed as reduction in viable count at 48 uM incubated for 14 days by sytox green staining based flow cytometry analysis; assay type: functional; settings: time 14 day; how it was run: as §2
[13] = test system: Mycolicibacterium smegmatis; assay: Inhibition of macromolecule biosynthesis in Mycobacterium smegmatis assessed as reduction in incorporation of [3H]-thymidine in DNA at 0.75 times MIC incubated for 36 hrs; assay type: functional, organism-based
[14] = test system: Mycolicibacterium smegmatis; assay: Inhibition of macromolecule biosynthesis in Mycobacterium smegmatis assessed as reduction in incorporation of [3H]-uridine in RNA at 0.75 times MIC incubated for 36 hrs; assay type: functional, organism-based
[15] = test system: Mycolicibacterium smegmatis; assay: Inhibition of macromolecule biosynthesis in Mycobacterium smegmatis assessed as reduction in incorporation of [3H]-leucine in protein at 0.75 times MIC incubated for 36 hrs; assay type: functional, organism-based
[16] = test system: Mycolicibacterium smegmatis; assay: Inhibition of macromolecule biosynthesis in Mycobacterium smegmatis assessed as reduction in incorporation of [3H]-diaminopimelic acid in peptidoglycan at 1 times MIC incubated for 6 hrs; assay type: functional, organism-based
[17] = test system: Mycolicibacterium smegmatis; assay: Inhibition of cell wall biosynthesis in Mycobacterium smegmatis assessed as reduction in trehalose monomycolate accumulation at 0.5 to 5 times MIC incubated for 6 hrs in presence of [14C]acetate by MPA staining based TLC analysis; assay type: functional, organism-based
[18] = test system: Mycolicibacterium smegmatis; assay: Inhibition of cell wall biosynthesis in Mycobacterium smegmatis assessed as reduction in trehalose dimycolate accumulation at 0.5 to 5 times MIC incubated for 6 hrs in presence of [14C]acetate by alpha-napthol staining based TLC analysis; assay type: functional, organism-based
[19] = test system: Mycolicibacterium smegmatis; assay: Inhibition of mycolic acid biosynthesis in Mycobacterium smegmatis at 5 times MIC incubated for 12 hrs in presence of [14C]acetate by TLC based autoradiography analysis; assay type: functional, organism-based
[20] = test system: Corynebacterium glutamicum; assay: Inhibition of mycolic acid biosynthesis in Corynebacterium glutamicum at 0.5 to 5 times MIC incubated for 6 hrs by TLC based autoradiography analysis; assay type: functional, organism-based
[21] = test system: Corynebacterium glutamicum; assay: Inhibition of mycolic acid biosynthesis in Corynebacterium glutamicum pks13 at 0.5 to 5 times MIC incubated for 6 hrs by TLC based autoradiography analysis; assay type: functional, organism-based
[22] = test system: Corynebacterium glutamicum; assay: Inhibition of mycolic acid biosynthesis in Corynebacterium glutamicum harboring MmpL3 at 0.5 to 5 times MIC incubated for 6 hrs by TLC based autoradiography analysis; assay type: functional, organism-based
[23] = test system: Mycobacterium tuberculosis; assay: Antitubercular activity against drug-sensitive Mycobacterium tuberculosis H37Rv pTYOK assessed as inhibition of bacterial growth measured upto 3 days by luminometer based analysis; assay type: functional; settings: 72 h, time <= 3 day
[24] = test system: Mycobacterium tuberculosis; assay: Antitubercular activity against drug-sensitive Mycobacterium tuberculosis H37Rv assessed as inhibition of bacterial growth measured for 7 days by REMA analysis; assay type: functional; settings: 168 h, time 7 day
How it was run: (§3)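 REMA: 2-fold dilutions in CMM MOD2 medium, wells inoculated at 1×10^6 CFU/mL, 7 days at 37 °C with 200 rpm agitation; resazurin (0.02% w/v in PBS pH 7.4, 5% Tween 80) then 6 h at room temperature; OD570 vs vehicle; MIC99 by modified Gompertz function; three biological replicates.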

[25] = test system: Mycobacterium tuberculosis; assay: Antitubercular activity against Mycobacterium tuberculosis 1192/015 assessed as inhibition of bacterial growth measured for 7 days by REMA analysis; assay type: functional; settings: 1192/015, 168 h, time 7 day; how it was run: as §3
[26] = Metabolic stability in mouse liver microsome assessed as intrinsic clearance measured upto 30 mins in presence of NADPH by LC-MS/MS analysis; assay type: ADME; settings: liver microsomes, read-out: CLH
How it was run: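 1 μM compound with 0.5 mg/mL mouse liver microsomes, with or without NADPH (1 mM), 37 °C, sampled at 0, 5, 10, 15 and 30 min. Parent loss followed by LC-MS/MS, giving mean CLint and t1/2. Two replicates per compound; up to three species-specific control compounds included.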

[27] = Efflux ratio of permeability across basolateral to apical side over apical to basolateral side in human Caco-2 cells incubated for 2 hrs by LC-MS/MS analysis; assay type: ADME, cell-based
[28] = Kinetic solubility in pH 7.4 PBS incubated for 5 mins by UV-spectrophotometry analysis; assay type: physicochemical; settings: read-out: Kinetic_solubility
How it was run: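 Compounds from 10 mM DMSO stock diluted in PBS pH 7.4 to a seven-point series (0.2–100 μM), final DMSO 1%, shaken 5 min at 25 °C. Turbidity read by UV at 620 nm; Log_S converted to solubility as S = 10^LogS. Nicardipine control; triplicate.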

HepG2 [29] = assay: Cytotoxicity against human HepG2 cells assessed as reduction in cell viability incubated for 24 hrs in presence of glucose by MTT assay; assay type: functional, cell-based; settings: HepG2, 24 h
HepG2 [30] = assay: Cytotoxicity against human HepG2 cells assessed as reduction in cell viability incubated for 24 hrs in presence of galactose by MTT assay; assay type: functional, cell-based; settings: HepG2, 24 h
[31] = test system: Mycobacterium tuberculosis; assay: Bactericidal activity against Mycobacterium tuberculosis H37Rv assessed as reduction in viable count at 48 uM incubated for 6 days by CV-AM staining based flow cytometry analysis; assay type: functional; settings: time 6 day; how it was run: as §2
[32] = test system: Mycobacterium tuberculosis; assay: Bactericidal activity against Mycobacterium tuberculosis H37Rv assessed as reduction in viable count at 48 uM incubated for 10 days by CV-AM staining based flow cytometry analysis; assay type: functional; settings: time 10 day; how it was run: as §2
[33] = test system: Mycobacterium tuberculosis; assay: Bactericidal activity against Mycobacterium tuberculosis H37Rv assessed as reduction in viable count at 48 uM incubated for 14 days by CV-AM staining based flow cytometry analysis; assay type: functional; settings: time 14 day; how it was run: as §2
[34] = test system: Mycolicibacterium smegmatis; assay: Inhibition of cell wall biosynthesis in Mycobacterium smegmatis assessed as formation of cytoplasmic membrane phospholipids at 0.5 to 5 times MIC incubated for 6 hrs in presence of [14C]acetate by TLC based autoradiography analysis; assay type: functional, organism-based

Brc1ccccc1CN1[C@H](CN2CCCC2)C[C@@H]1c1ccccc1 (racemic)
MIC99 [1]: 30.5 µM
logP [2]: 4.84

Clc1cc(Cl)cc([C@H]2C[C@@H](CN3CCCC3)N2Cc2ccccc2Br)c1 (racemic)
MIC99 [1]: 14 µM
logP [2]: 6.05

COCCNC[C@@H]1C[C@H](c2ccc(OC(F)(F)F)cc2)N1Cc1ccccc1OC(F)(F)F (racemic)
MIC99 [1]: 29 µM
logP [2]: 6.1

CNC[C@@H]1C[C@H](c2ccc(OC(F)(F)F)cc2)N1Cc1ccccc1OC(F)(F)F (racemic)
logP [2]: 6.14
intrinsic clearance (CLint) [3]: < 60 µL/min/mg
Activity [4]: Dose-Dependent Effect
Activity [5]: 3.28 log10CFU/ml
Activity [6]: 3.99 log10CFU/ml
Activity [7]: 0.043%
Activity [8]: 0.08%
Activity [9]: 0.011%
Activity [10]: Active
Activity [11]: 0.027%
Activity [12]: 0.068%
inhibition [13]: inactive
inhibition [14]: inactive
inhibition [15]: inactive
inhibition [16]: Active
inhibition [17]: Active
inhibition [18]: Active
inhibition [19]: Active
inhibition [20]: Active
inhibition [21]: Active
inhibition [22]: Active

C#CCNC[C@@H]1C[C@H](c2cc(Br)cc(Br)c2)N1Cc1ccccc1Br (racemic)
MIC99 [1]: 100 µM
logP [2]: 5.82

CC(C)NC[C@@H]1C[C@H](c2ccccc2)N1Cc1ccccc1OC(F)(F)F (racemic)
MIC99 [1]: 87 µM
logP [2]: 5.49

FC(F)(F)c1cc([C@H]2C[C@@H](CN3CCCC3)N2Cc2ccccc2Br)cc(C(F)(F)F)c1 (racemic)
MIC99 [1]: 26 µM
logP [2]: 6.6
MIC50 [23]: 6.9 µM (≈ 3.6 µg/mL)
MIC99 [24]: 3.3 µM (≈ 1.72 µg/mL)
MIC99 [25]: 19.1 µM (≈ 9.96 µg/mL)
microsomal CLint [26]: > 150 µL/min/mg
intrinsic clearance (CLint) [3]: < 60 µL/min/mg
efflux ratio at 2 h [27]: < 1
inhibition [21]: Active
inhibition [22]: Active

CN(C)C[C@@H]1C[C@H](c2cc(Br)cc(Br)c2)N1Cc1ccccc1Br (racemic)
MIC99 [1]: 80 µM
logP [2]: 5.97

FC(F)(F)Oc1ccc([C@H]2C[C@@H](CN3CCCC3)N2Cc2ccccc2OC(F)(F)F)cc1 (racemic)
logP [2]: 6.93
solubility kinetic at 5 min [28]: 7 µM (≈ 3.32 µg/mL)
microsomal CLint [26]: > 150 µL/min/mg
intrinsic clearance (CLint) [3]: < 60 µL/min/mg
efflux ratio at 2 h [27]: < 1
inhibition [21]: Active
inhibition [22]: Active

COc1ccc([C@H]2C[C@@H](CN3CCCC3)N2Cc2ccccc2Br)cc1 (racemic)
logP [2]: 4.68

CC(C)NC[C@@H]1C[C@H](c2ccc(OC(F)(F)F)cc2)N1Cc1ccccc1OC(F)(F)F (racemic)
MIC99 [1]: 23 µM
logP [2]: 6.92

Brc1cc(Br)cc([C@H]2C[C@@H](CN3CCCC3)N2Cc2ccccc2Br)c1 (racemic)
microsomal CLint [26]: > 150 µL/min/mg
intrinsic clearance (CLint) [3]: < 60 µL/min/mg
IC50 (HepG2 [29]): > 100 µM
IC50 (HepG2 [30]): > 100 µM
Activity [4]: Dose-Dependent Effect
Activity [5]: 0.79 log10CFU/ml
Activity [6]: 1.9 log10CFU/ml
Activity [31]: 0.067%
Activity [32]: 0.065%
Activity [33]: 0.066%
Activity [10]: Active
inhibition [34]: Active
inhibition [21]: Active
inhibition [22]: Active

FC(F)(F)c1ccc(C2CCN(C[C@@H]3C[C@H](c4ccccc4)N3Cc3ccccc3Br)CC2)cc1 (racemic)
MIC99 [1]: 100 µM
logP [2]: 7.58

CC(C)NC[C@@H]1C[C@H](c2ccc(OC(F)(F)F)cc2)N1Cc1ccccc1Br (racemic)
MIC99 [1]: 23 µM
logP [2]: 6.26

CC(C)NC[C@@H]1C[C@H](c2ccccc2)N1Cc1ccccc1Br (racemic)
MIC99 [1]: 94 µM
logP [2]: 4.82

FC(F)(F)Oc1ccc(C2CCN(C[C@@H]3C[C@H](c4ccccc4)N3Cc3ccccc3Br)CC2)cc1 (racemic)
MIC99 [1]: 100 µM
logP [2]: 8.14
